# Source: PubChem
# In the library only some 1.6% were active in any assay of this set; here they are far more common.
# HKDC1 inh – HKDC1 hexokinase inhibitors, primary screen, biochemical, fluorescence, uHTS | recombinant HKDC1, G6PDH/diaphorase resazurin coupled fluorescence | inhibition, % at 20 µM | 0.16% of 340,000 active | AID 493160, 2011;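 active = inhibition above about 35% when tested at 20 µM, limit read from the data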
#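 Assay system – recombinant HKDC1 (HK5) hexokinase enzyme, produced in-house · Input – HKDC1 at 5 µg/mL · Reagent – glucose plus 1 mM ATP as hexokinase substrates · Timing – 90 min reaction incubation at room temperature, dark · Measured by – G6PDH/diaphorase-coupled fluorescence, 1 mM NADP, 100 µM resazurin, 525/613 nm · Benchmarks – DMSO-enzyme wells negative, buffer-substituted wells positive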
# GSTO1 counter – inhibitors of recombinant GSTO1, primary screen, counter-screen for RBBP9 inhibitor project, biochemical, fluorescence polarization. AID 1974, 2009. inhibition, % at 5.96 µM. activity-based probe fluorescence polarization. 1.1% of 300,000 active. Glutathione S-transferase omega-1 (Homo sapiens), P78417;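 active = inhibition above the campaign mean inhibition plus 3 SD, cut at about 35% in these data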
# TDP2 absorb – human TDP2 enzyme inhibitors, primary screen, biochemical, epi absorbance, recombinant enzyme; Tyrosyl-DNA phosphodiesterase 2 (Homo sapiens), O95551; T5PNP hydrolysis, p-nitrophenol absorbance 415 nm; inhibition, % at 12.8 µM; 0.34% of 370,000 active; AID 720702, 2013;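 active = inhibition above the mean of all tested compounds plus 3 SD, set per campaign, cut at about 25% in these data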
#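 Test system: human TDP2 enzyme; Input: 120 nM TDP2 per well; Buffer or medium: Mg2+-containing Tris-HCl buffer, pH 7.5; Reagent: 5 mM T5PNP; Dosing: 12.8 µM single point, 1% DMSO; Incubation: reaction 2 h, 37 °C; Detection: p-Nitrophenol epi absorbance; Read-out: % inhibition relative to enzyme-containing and enzyme-free wells; Replicates: single well per compound.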
# CTSL1 counter – Fasciola hepatica cathepsin L1 inhibitors, primary screen, counter-screen for PFM18AAP inhibitor project, biochemical, QFRET, fluorogenic peptide substrate | recombinant F. hepatica cathepsin L1, Z-Leu-Arg-MCA fluorescence | inhibition, % at 5.96 µM | 0.49% of 300,000 active;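 active = inhibition above the mean of all tested compounds plus 3 SD, set per screening campaign, cut at about 17% in these data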
# PAD4 FP inh – human PAD4 inhibitors, primary screen, biochemical, fluorescence polarization, 1536-well format | Protein-arginine deiminase type-4 (Homo sapiens), Q9UM07 | recombinant PAD4, RCA probe fluorescence polarization | inhibition, % at 6.36 µM | 0.41% of 330,000 active | AID 485272, 2010;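 active = percent inhibition above a cutoff equal to the mean of all tested compounds plus 3 SD, cut at about 15% in these data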
# Target sequence (Q9UM07 whole entry, looked up): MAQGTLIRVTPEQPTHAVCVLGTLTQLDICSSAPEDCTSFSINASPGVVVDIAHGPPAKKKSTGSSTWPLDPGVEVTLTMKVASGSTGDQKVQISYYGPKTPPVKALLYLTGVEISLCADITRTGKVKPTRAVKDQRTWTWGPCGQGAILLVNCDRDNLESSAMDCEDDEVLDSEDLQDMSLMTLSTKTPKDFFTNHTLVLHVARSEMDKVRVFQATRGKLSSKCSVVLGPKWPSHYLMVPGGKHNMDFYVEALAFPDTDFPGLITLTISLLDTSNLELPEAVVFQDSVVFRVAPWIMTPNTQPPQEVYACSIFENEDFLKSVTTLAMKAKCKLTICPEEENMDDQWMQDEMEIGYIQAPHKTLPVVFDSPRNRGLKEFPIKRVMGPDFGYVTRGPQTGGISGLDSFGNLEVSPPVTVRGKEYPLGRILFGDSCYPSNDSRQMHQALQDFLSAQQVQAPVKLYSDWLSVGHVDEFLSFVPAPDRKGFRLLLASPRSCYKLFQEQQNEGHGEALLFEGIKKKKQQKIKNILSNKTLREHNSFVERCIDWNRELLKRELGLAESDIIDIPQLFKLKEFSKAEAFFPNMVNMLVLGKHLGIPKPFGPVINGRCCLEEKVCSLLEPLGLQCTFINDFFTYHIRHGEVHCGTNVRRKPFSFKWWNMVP
# UCH37 inh – inhibitors of human UCH37 deubiquitinase, primary screen, biochemical, Ub-AMC cleavage, fluorescence | Ubiquitin carboxyl-terminal hydrolase isozyme L5 (Homo sapiens), Q9Y5K5 | purified proteasome/UCH37 | inhibition, % (test concentration not listed) | 0.33% of 330,000 active;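 active = mean inhibition over replicate wells above about 20%, limit read from the data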
#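 Material: human UCH37 enzyme supplied as purified proteasome complex. Measure: % inhibition of Ub-AMC cleavage fluorescence. Medium: pH 7.4 Tris-HCl (50 mM) with ovalbumin, ATP-MgCl2, DTT. Times: 30 min preincubation with enzyme, 25 min cleavage at room temperature. Detection: AMC fluorescence intensity at 355/460 nm.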
# PAD4 FP conf – human PAD4 inhibitors, confirmation, biochemical, fluorescence polarization; shares compounds with PAD4 FP inh; 28% of 1,200 active; recombinant PAD4, RCA probe fluorescence polarization; AID 488796, 2010; inhibition, % at 6.36 µM;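 active = mean inhibition across replicates above the hit cutoff set by the earlier primary screen, cut at about 15% in these data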;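 also: inhibitors block active-site labeling by the probe so polarization falls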
# HKDC1 act conf2 – HKDC1 hexokinase activators, confirmation, biochemical, single concentration; AID 504708, 2011; recombinant HKDC1, G6PDH/diaphorase resazurin fluorescence; stronger effect = lower value; 14% of 740 active; inhibition, % at 20 µM; shares compounds with HKDC1 inh;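 active = inhibition at or below a set negative limit, negative inhibition meaning the enzyme was activated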
# UCH37 reconfirm – retest of human UCH37 deubiquitinase inhibitors, confirmation, biochemical, Ub-AMC cleavage rate, fluorescence; shares compounds with UCH37 inh; Proteasome-bound UCH37; inhibition, % at 20 µM; 27% of 480 active;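 active = average inhibition over replicates above about 50%, so the earlier screening hit is confirmed, limit read from the data; inactive = the rest, counted as false positives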;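 also: based on cleavage rate fitted by regression over a 30 min kinetic read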
# TDP2 confirm – human TDP2 enzyme inhibitors, retest, confirmation, biochemical, epi absorbance, recombinant enzyme | shares compounds with TDP2 absorb | absorbance read-out | inhibition, % at 12.8 µM | 22% of 1,100 active | AID 743263, 2014; in the data active = inhibition above about 25%
# A number is an active result; . = inactive; / = no result given.
SMILES,HKDC1 inh,GSTO1 counter,TDP2 absorb,CTSL1 counter,PAD4 FP inh,UCH37 inh,PAD4 FP conf,TDP2 confirm,others
O=[N+]([O-])c1c(Nc2ccccn2)cc(Cl)c2nonc12,.,.,87,.,49,.,.,47,
CCOC(=O)CP(=O)(c1ccccc1)c1ccccc1,.,.,.,.,.,.,/,/,
Cn1cc(C=Nn2cnc3scc(-c4ccc(Cl)cc4)c3c2=O)c2ccccc21,/,/,/,/,/,.,/,/,
Cc1ccc(NN=C(C#N)C(=N)N2CCCCC2)cc1,/,/,/,/,/,.,/,/,
CC1CCN(c2ccc(/C=N\Nc3nncn3N)cc2[N+](=O)[O-])CC1,.,.,79,.,30,/,.,.,
NC(=O)c1csc(-c2ccncc2)n1,.,.,.,.,.,.,/,/,
CCOc1cc(/C=N/Nc2nnc(C)n2N)ccc1O,.,37,48,.,50,/,.,.,
COc1ccc(OC)c(/C=N/Nc2nncn2/N=C/c2cc(OC)ccc2OC)c1,.,.,67,.,21,/,.,.,
CCOc1cccc(C=NNC(=O)c2cc(C3CC3)[nH]n2)c1O,/,/,/,/,/,.,/,/,
Cc1ccc(S(=O)(=O)N2CCN(C(=O)Cc3ccccc3)CC2)cc1C,.,/,.,/,21.8,.,.,/,
FC(F)(F)c1ccccc1C=NNc1ccccn1,/,/,/,/,/,.,/,/,
c1ccc(N2CCN(Cc3ccnc4ccccc34)CC2)cc1,.,.,.,.,.,.,/,/,
COc1ccc(C(C[N+](=O)[O-])c2c(C)[nH]n(-c3ccccc3)c2=O)cc1 (centres undefined),.,82,75,98,17,77,.,69,UCH37 reconfirm=.
CCc1nnc(N/N=C/c2c(F)cccc2Cl)n1N,.,.,58,.,37,/,.,.,
COc1cc(/C=N\Nc2nncn2N)ccc1OC(C)=O,.,.,57,.,31,/,.,.,
Nc1ccc(N(CCO)CCO)cc1,.,65,46,.,59,.,.,.,
CON=C(COc1ccc(F)cc1)c1ccc(OC)cc1,/,/,/,/,/,.,/,/,
Cc1no[n+]([O-])c1COc1cccc(/C=N/Nc2nncn2N)c1,.,.,61,.,32,/,.,.,
CC[C@@H](NS(=O)(=O)c1ccc(C)cc1)C(=O)Oc1ccc2c3c(c(=O)oc2c1)CCC3,.,.,.,.,.,.,/,/,HKDC1 act conf2=.
CC1(C)CC(=O)C(C=Nc2ccc(N)cc2)=C(O)C1,.,.,54,.,40,.,.,.,
O=C(Cn1cnc2ccccc21)NN=Cc1ccccc1,/,/,/,/,/,.,/,/,
Nc1ccc(C(=O)N2CCCC2)cc1,.,.,.,.,.,.,/,/,
CCN(C(=O)c1cc2c(=O)n3ccccc3nc2n1C)C1CCCCC1,.,.,.,.,.,.,/,/,
Oc1cccc(C=NN2CCN(C3c4ccccc4-c4ccccc43)CC2)c1,/,/,/,/,/,.,/,/,
O=C1CCCC2=C1C(c1cccs1)Nc1ccc3ncccc3c12 (centres undefined),.,.,.,.,.,.,/,/,
SMILES,HKDC1 inh,GSTO1 counter,TDP2 absorb,CTSL1 counter,PAD4 FP inh,UCH37 inh,PAD4 FP conf,TDP2 confirm,others
CC(=O)C1=C(c2cccc([N+](=O)[O-])c2)N(C(C)=O)n2c(C)nnc2S1,.,.,.,.,18.5,.,23.2,/,HKDC1 act conf2=-387.4
O=S(=O)(Nc1ccc(NS(=O)(=O)c2ccccc2)c2ccccc12)c1ccccc1,/,/,.,/,/,/,/,/,
Cc1nnc(N/N=C/c2c(Cl)cccc2Cl)n1N,.,.,52,.,33,/,.,.,
O=C(CSc1nnc(-c2ccccc2)n1-c1ccc(Cl)cc1)NN=Cc1ccccc1C(=O)O,/,/,/,/,/,.,/,/,
Cc1ccc(S(=O)(=O)N=C(c2ccc(Cl)cc2)N2CCOCC2)cc1,/,/,/,/,/,.,/,/,
CC(C)=C(NC(=O)c1ccccc1)C(=O)NN=Cc1ccc(O)cc1,/,/,/,/,/,.,/,/,
CN(C)c1ccc(C=NNC(=O)c2ccc(CN3CCOCC3)cc2)cc1Br,/,/,/,/,/,.,/,/,
CC(C)n1cnc2c(NCc3ccccc3)cc(N[C@H](C)CO)cc21,.,/,/,/,46,.,32,/,
Cc1ccc(NC(=O)c2cccc(Cl)c2)nc1,.,.,.,.,.,.,/,/,
O=Cc1ccc(Sc2nnc(-c3ccccc3)o2)c([N+](=O)[O-])c1,42.8,.,/,.,24.2,.,23.7,/,
COc1ccccc1CON=Cc1cccn1-c1nccc(N(C)C)c1C#N,/,/,/,/,/,.,/,/,
CC(C)(C)N=C1NN=C(c2ccc(S(=O)(=O)N3CCCCC3)cc2)CS1,.,.,.,.,.,.,/,/,HKDC1 act conf2=.
COc1cc(/C=N/Nc2nncn2/N=C/c2ccc(O)c(OC)c2)ccc1O,.,.,67,.,43,/,.,.,
Cc1cc(C)c2c(c1)-c1c(ssc1=S)C(C)(C)N2C(=O)CSc1nncn1C,.,.,.,.,33.8,.,31.6,/,
CC1CN(c2ccc(NC(=S)Nc3ccc(N4CC(C)OC(C)C4)cc3)cc2)CC(C)O1 (centres undefined),.,.,.,.,20,.,.,/,
COc1ccccc1C(=O)NCC(=O)OCC(=O)Nc1cccc(S(=O)(=O)N(C)C)c1,.,.,.,.,.,.,/,/,
NC(=Nc1ccc(N)cc1)C(N)=Nc1ccc(N)cc1,.,.,51,.,46,/,.,.,
Cc1cc(C(=O)NN=Cc2ccc(O)c(O)c2O)c(C)n1-c1ccccc1,/,/,/,/,/,.,/,/,
Nc1ccc(C(=O)NN=Cc2ccccc2)cc1,/,/,/,/,/,.,/,/,
CC(=O)Nc1ccc(S(=O)(=O)Nc2cccc(C(=O)Nc3ccccc3C(=O)O)c2)cc1,.,.,.,.,17.9,.,.,/,
